Bioassay records (PubChem)
Arrestin-AP2 inh = inhibitors of human beta-arrestin and AP2 interaction | FITC-arrestin peptide / GST-AP2 beads, flow cytometry; AP2 beta2 appendage carries R879A mutation | inhibition, % at 10 µM | actives 0.31% (n = 340,000);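 active = inhibition above a set limit, near 3 SD of compounds lacking own fluorescence, cut at about 54% in these data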;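 note: plate controls were DMSO wells for no effect and 5 µM unlabelled arrestin peptide for full effect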
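System: GST-AP2 R879A glutathione beads. Medium: PBS with 0.05% Tween 20 and 0.1% BSA. Also added: FITC-arrestin peptide, 50 nM. Incubation: 12 min plus 1 h, RT. Measured by: high-throughput flow cytometry of beads, ex 488, em 535 nm. Evaluation: percent drop in bead-associated FITC signal.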
NPR2 activator = GC-B (human) receptor activation | AID 1920062 | HEK293-GC-B cells, CNP EC30, cGMP TR-FRET; 0% at EC30 CNP, 100% saturating CNP | activation, % at 10 µM | actives 0.11% (n = 370,000);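 active = activation at 10 µM reaching about 35% in either raw or pattern-adjusted values, limit read from the data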
GalR3 antagonist = blocks the human galanin receptor 3 | O60755 | HEK293 GalR3-CNG cAMP membrane potential fluorescence; galR3 body fused to GalR1 C-terminus | inhibition, % at 3 µM | actives 0.44% (n = 360,000) | AID 651719;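 active = inhibition above the screen-wide average plus 3 SD, cut at about 13% in these data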;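 note: forskolin and galanin both at EC90 stimulate the cells; cAMP rise reported by CNG channel membrane potential dye signal; 0% = forskolin plus galanin with DMSO and 100% = forskolin alone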
NPR1 activator = GC-A (human) enzyme activation | activation, % at 10 µM | HEK293 GC-A cells, cGMP TR-FRET, EC30 ANP; 0% at EC30 ANP, 100% saturating ANP | P16066 | actives 0.14% (n = 370,000) | AID 1671463; in the data active = activation above about 40%
Target sequence (P16066 whole entry, looked up): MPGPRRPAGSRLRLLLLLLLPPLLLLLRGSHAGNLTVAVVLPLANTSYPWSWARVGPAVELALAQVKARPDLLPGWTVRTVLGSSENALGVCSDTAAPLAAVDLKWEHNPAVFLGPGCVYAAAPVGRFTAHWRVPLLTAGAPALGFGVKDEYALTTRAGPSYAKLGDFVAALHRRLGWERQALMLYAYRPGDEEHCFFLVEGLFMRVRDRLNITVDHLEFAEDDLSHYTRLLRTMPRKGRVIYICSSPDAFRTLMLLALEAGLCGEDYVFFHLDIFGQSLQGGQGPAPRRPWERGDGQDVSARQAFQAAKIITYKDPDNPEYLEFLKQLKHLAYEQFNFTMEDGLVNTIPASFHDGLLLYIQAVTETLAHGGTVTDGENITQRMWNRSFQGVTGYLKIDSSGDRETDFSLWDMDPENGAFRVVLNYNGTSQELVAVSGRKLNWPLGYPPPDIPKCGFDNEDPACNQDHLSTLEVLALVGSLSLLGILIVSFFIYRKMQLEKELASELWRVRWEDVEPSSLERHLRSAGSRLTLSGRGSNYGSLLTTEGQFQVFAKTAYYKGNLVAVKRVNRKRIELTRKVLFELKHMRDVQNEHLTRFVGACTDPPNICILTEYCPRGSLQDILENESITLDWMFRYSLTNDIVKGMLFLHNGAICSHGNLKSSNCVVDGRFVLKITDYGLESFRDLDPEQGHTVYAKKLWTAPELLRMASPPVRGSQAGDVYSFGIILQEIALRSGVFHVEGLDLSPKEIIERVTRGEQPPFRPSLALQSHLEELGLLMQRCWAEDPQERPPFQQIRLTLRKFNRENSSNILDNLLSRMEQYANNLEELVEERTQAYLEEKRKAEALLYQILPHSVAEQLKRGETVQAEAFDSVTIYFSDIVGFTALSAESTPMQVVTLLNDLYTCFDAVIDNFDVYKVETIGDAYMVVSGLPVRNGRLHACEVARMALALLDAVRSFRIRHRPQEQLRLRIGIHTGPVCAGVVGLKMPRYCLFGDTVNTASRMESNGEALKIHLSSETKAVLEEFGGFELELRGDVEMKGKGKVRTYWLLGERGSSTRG
Arr-AP2 CP1 = blocks beta-arrestin peptide binding to human AP2; actives 2% (n = 1,300); shares compounds with Arrestin-AP2 inh; GST-AP2 beads, FITC arrestin peptide binding, flow cytometry; GST-fused beta2-adaptin appendage, R879A mutant; inhibition, % at 10 µM; AID 504908;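 active = inhibition above a set limit, roughly 3 SD of non-fluorescent compound noise, cut at about 38% in these data; inactive = inhibition at or below that limit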;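 note: loss of bead fluorescence from 50 nM FITC arrestin peptide bound to appendage; 0% = negative control wells and 100% = excess unlabelled arrestin peptide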
GST-FITC bead = counter-screen for beta-arrestin AP2 inhibitors: GST-GSH bead binding | shares compounds with Arrestin-AP2 inh | inhibition, % at 10 µM | AID 588338 | actives 2% (n = 1,300) | GST-fluorescein binding to GSH beads, fluorescence;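 active = inhibition above 50%, about 3 SD of the inhibition seen with non-fluorescent compounds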;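 note: fluorescein maleimide labelled GST captured on 4 micron glutathione beads; higher means more loss of bead fluorescence from quenching or blocked binding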
Active calls of the source: *. This is a sample that favours compounds with a hit; in the whole collection about 0.94% have one here.

What do the screens show for `O=C(Nc1ccc(NC(=S)NC(=O)c2ccccc2Cl)cc1)c1cccc(Cl)c1`?
Arrestin-AP2 inh: 59*; NPR2 activator: 3; GalR3 antagonist: -6; NPR1 activator: -1; Arr-AP2 CP1: 9; GST-FITC bead: 0

How did C=CCn1c(SCC(N)=O)nnc1-c1ccc(C)cc1 do in these assays?
NPR2 activator: 5; NPR1 activator: 6

What do the screens show for `O=Cc1cn(CC(=O)N2CCc3ccccc32)c2ccccc12`?
Arrestin-AP2 inh: -8; NPR2 activator: -3; GalR3 antagonist: -3; NPR1 activator: -1

How did CN(CCOC(=O)CSc1ccccc1)C1CN(Cc2cn(Cc3ccccc3F)nn2)S(=O)(=O)C1 (centres undefined) do in these assays?
NPR2 activator: 1; NPR1 activator: 2

Results for COc1cc(NC(=O)c2ccccc2)c(OC)cc1Cl ?
Arrestin-AP2 inh: 6; NPR2 activator: -5; GalR3 antagonist: -3; NPR1 activator: 3

Results for Cc1ccc(S(=O)(=O)N2O[C@@H](c3ccccc3)C[C@H]2CON2C(C)(C)CCCC2(C)C)cc1 ?
NPR2 activator: -4; NPR1 activator: 1

Results for COc1ccc(S(=O)(=O)Nc2ccc3c(c2)C(=O)N([C@H](C)CO)C[C@H](C)[C@H](CN(C)C(=O)Nc2ccc(F)cc2)OCCCC[C@@H](C)O3)cc1 ?
NPR2 activator: 1; GalR3 antagonist: -4; NPR1 activator: 3

How did CCCCn1c2nc3ccccc3nc2c2c(=O)n(CCC(C)C)cnc21 do in these assays?
Arrestin-AP2 inh: 7; NPR2 activator: 9; GalR3 antagonist: -5; NPR1 activator: 17

How did O=C(c1ccccc1F)N(NC(=O)C(O)(c1ccccc1)c1ccccc1)c1ccccc1 do in these assays?
Arrestin-AP2 inh: 87*; NPR2 activator: -3; GalR3 antagonist: 0; NPR1 activator: -4; Arr-AP2 CP1: -7; GST-FITC bead: 2

What do the screens show for `COc1cc(OC)cc(C(=O)Nc2nc3ccc(S(C)(=O)=O)cc3s2)c1`?
Arrestin-AP2 inh: 104*; NPR2 activator: 1; GalR3 antagonist: -7; NPR1 activator: 1; Arr-AP2 CP1: 3; GST-FITC bead: -2

How did CC(=O)c1cc(-c2ccccc2)n(CC(=O)NCc2ccc(Cl)cc2)c1C do in these assays?
NPR2 activator: -6; NPR1 activator: -4

How did O=C(CCn1nc(-c2ccc(Cl)cc2)ccc1=O)NCc1ccccn1 do in these assays?
Arrestin-AP2 inh: 79*; NPR2 activator: 2; GalR3 antagonist: 2; NPR1 activator: -1; Arr-AP2 CP1: -1; GST-FITC bead: -6

What do the screens show for `COc1ccccc1C(=O)NCCC(=O)N1CCN(C(C)=O)CC1`?
Arrestin-AP2 inh: 61*; NPR2 activator: -1; GalR3 antagonist: 0; NPR1 activator: 2; Arr-AP2 CP1: 9; GST-FITC bead: -2

What do the screens show for `O=C(Nc1ccccc1F)n1ncc2cc(Cl)ccc21`?
Arrestin-AP2 inh: 62*; NPR2 activator: 9; GalR3 antagonist: 1; NPR1 activator: 4; Arr-AP2 CP1: -2; GST-FITC bead: -4

How did COc1ccc(-n2nc(N)c(C(N)=O)n2)cc1 do in these assays?
Arrestin-AP2 inh: 55*; NPR2 activator: -3; GalR3 antagonist: 2; NPR1 activator: 4; Arr-AP2 CP1: 8; GST-FITC bead: 3

How did CC(C)CN(C(=O)c1ccc(S(=O)(=O)N2CCCC2)cc1)C1CCS(=O)(=O)C1 (centres undefined) do in these assays?
Arrestin-AP2 inh: 55*; NPR2 activator: 8; GalR3 antagonist: -2; NPR1 activator: 2; Arr-AP2 CP1: 8; GST-FITC bead: -8

How did Cc1sc2nc(CN3CCOCC3)nc(N3CCC(C(N)=O)CC3)c2c1C do in these assays?
Arrestin-AP2 inh: 15; NPR2 activator: -1; GalR3 antagonist: -2; NPR1 activator: -3

Results for CCOC(=O)CN1C(=O)NC2NC(=O)NC21 (centres undefined) ?
Arrestin-AP2 inh: 79*; NPR2 activator: 4; GalR3 antagonist: -3; NPR1 activator: 0; Arr-AP2 CP1: 4; GST-FITC bead: -6

What do the screens show for `CSc1n[nH]c(-c2cccs2)n1`?
NPR2 activator: 4; GalR3 antagonist: -6; NPR1 activator: 2

What do the screens show for `c1ccc2c(c1)OCC(CNCC1COc3ccccc3O1)O2` (centres undefined)?
Arrestin-AP2 inh: 0; NPR2 activator: 0; GalR3 antagonist: -10; NPR1 activator: 4

How did COc1ccc(/C=N/Nc2ccc([N+](=O)[O-])cc2S(=O)(=O)N2CCN(C)CC2)cc1 do in these assays?
Arrestin-AP2 inh: 102*; NPR2 activator: 9; GalR3 antagonist: -5; NPR1 activator: 0; Arr-AP2 CP1: 18; GST-FITC bead: -4

What do the screens show for `O=C(C(=O)N1CCN(S(=O)(=O)c2ccc(C(F)(F)F)cc2)CC1)c1cccc(C(F)(F)F)c1`?
NPR2 activator: 0; GalR3 antagonist: -8; NPR1 activator: -2

Results for Cc1sc2nc(CN3CCOCC3)nc(N3CCOCC3)c2c1C ?
Arrestin-AP2 inh: 58*; NPR2 activator: 7; GalR3 antagonist: -4; NPR1 activator: 3; Arr-AP2 CP1: 19; GST-FITC bead: -2

What do the screens show for `COc1ccc(C2C(C#N)=C(N)OC(C(C)(C)C)=C2C#N)cc1OC` (centres undefined)?
Arrestin-AP2 inh: -2; NPR2 activator: 1; GalR3 antagonist: -3; NPR1 activator: 10

Results for COc1ccc(NC(=O)/C(C#N)=C\C=C\c2ccco2)cc1 ?
Arrestin-AP2 inh: 72*; NPR2 activator: -4; GalR3 antagonist: -2; NPR1 activator: -1; Arr-AP2 CP1: -11; GST-FITC bead: 2

How did CCOC(=O)C1=C(COC(=O)CCOc2ccccc2C)NC(=O)NC1C (centres undefined) do in these assays?
Arrestin-AP2 inh: 1; NPR2 activator: 2; GalR3 antagonist: -6; NPR1 activator: 3; Arr-AP2 CP1: -10; GST-FITC bead: -8

Results for CC1C(=O)C(C)C(c2ccc([N+](=O)[O-])cc2)NC1c1ccc([N+](=O)[O-])cc1 (centres undefined) ?
Arrestin-AP2 inh: 20; NPR2 activator: 1; GalR3 antagonist: 3; NPR1 activator: -5

What do the screens show for `CCNC(=S)/N=C(\N)Nc1nc(C)c2cc(C)ccc2n1`?
Arrestin-AP2 inh: 64*; NPR2 activator: 13; GalR3 antagonist: -3; NPR1 activator: 18; Arr-AP2 CP1: -7; GST-FITC bead: 1

Results for CC(OC(=O)c1ccc2ncsc2c1)C(=O)N(C)C1CCCCC1 (centres undefined) ?
Arrestin-AP2 inh: 60*; NPR2 activator: -2; GalR3 antagonist: -2; NPR1 activator: -4; Arr-AP2 CP1: 16; GST-FITC bead: -8
